pIC50: −log10 of the molar value. The source made the active and inactive calls. No cut-off for these calls is given here.
Legend:
[1] = test system: A549; experiment: Cytotoxicity against human A549 cells assessed as reduction in cell viability after 48 hrs by MTT assay; format: functional, cell-based; conditions: A549, 48 h
Method in brief: (§1)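 MTT viability assay. Stocks in DMSO were diluted into culture medium to final 1, 5, 10, 50 and 100 µg/mL, with DMSO below 1%. A549, MCF-7, SKOV3 and normal mouse fibroblast L929 were used, with etoposide as reference. Values are means of three experiments. L929 was also tested up to 200 µg/mL alongside cisplatin 50 µg/mL.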

[2] = test system: MCF7; experiment: Cytotoxicity against human MCF7 cells assessed as reduction in cell viability after 48 hrs by MTT assay; format: functional, cell-based; conditions: MCF7, 48 h; method in brief: as §1
[3] = test system: SK-OV-3; experiment: Cytotoxicity against human SKOV3 cells assessed as reduction in cell viability after 48 hrs by MTT assay; format: functional, cell-based; conditions: SK-OV-3, 48 h; method in brief: as §1
[4] = test system: L929; experiment: Genotoxicity in mouse L929 cells assessed as induction of DNA damage at 0.5 ug/ml incubated for 1 hr by alkaline comet assay; format: toxicity, cell-based; conditions: l929, 1 h
Method in brief: (§2)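 Alkaline comet assay in L929 seeded at 250000 cells/well and exposed for 1 h to 10 µg/mL; etoposide 0.5 µg/mL served as positive control and untreated cells as negative. Cells were embedded in low-melt agarose and lysed 1 h at 4 °C (2.5 M NaCl, 100 mM EDTA, 10 mM Tris, pH 10, 10% DMSO, 1% Triton X-100). DNA unwound 40 min at pH>13, electrophoresed 25 V/300 mA 20 min, neutralized, stained with ethidium bromide. Tail length, % tail DNA and tail moment scored; mean ± SEM.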

[5] = test system: MCF7; experiment: Cell cycle arrest in human MCF7 cells assessed as accumulation at sub-G1 phase at 12 ug/ml after 48 hrs by RNase A/propidium iodide staining based FACScalibur flow cytometry (reference value: 0.66 %); format: functional
Method in brief: (§3)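 MCF-7 seeded at 25×10^4 cells/well, treated 24 h later with 12 µg/mL for 48 h; untreated control. Cells washed in cold PBS, fixed in 70% ethanol ≥3 h, RNase A 1 h at room temperature, then propidium iodide. Phase distribution (sub-G1, G1, S, G2/M) read by flow cytometry.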

[6] = test system: L929; experiment: Cytotoxicity against mouse L929 cells assessed as […] cell viability after 48 hrs by MTT assay; format: cell-based; conditions: L929, 48 h; method in brief: as §1
[7] = Hemolytic activity in human erythrocytes at 10 ug/ml after 1 hr relative to control; format: ADME, cell-based, Erythrocyte; conditions: read-out: Activity
Method in brief: (§4)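 Human erythrocytes; DMSO stock added 1:20 to diluted cells to give final 1, 5 and 10 µg/mL. DMSO served as negative control and Triton X-100 (2% v/v) as positive (100%) control. Percent hemolysis measured in three repeats, mean ± SD.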

[8] = test system: Erythrocyte; experiment: Hemolytic activity in human erythrocytes at 1 to 5 ug/ml after 1 hr; format: ADME, cell-based; method in brief: as §4
[9] = test system: L929; experiment: Genotoxicity in mouse L929 cells assessed as induction of DNA damage at 10 ug/ml incubated for 1 hr by alkaline comet assay; format: toxicity, cell-based; conditions: l929, 1 h; method in brief: as §2
[10] = (§5) Inhibition of sheep brain tubulin polymerization incubated for 15 mins in presence of GTP by turbidimetric method; parameters: species or system Ovis aries
Method in brief: (§6)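 Tubulin purified from sheep brain by three polymerization/depolymerization cycles. It was preincubated 15 min on ice with 0.5, 2, 10 or 20 µg/mL, then polymerization started with 1 mM GTP at 37 °C and followed by turbidity at 350 nm. IC50 was taken from area under the curve, with untreated control set as 100% polymerization. Colchicine served as reference.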

[11] = species on record: Ovis aries; experiment: as §5; method in brief: as §6
[12] = test system: MCF7; experiment: Cell cycle arrest in human MCF7 cells assessed as accumulation at G1 phase at 12 ug/ml after 48 hrs by RNase A/propidium iodide staining based FACScalibur flow cytometry (reference value: 44.45 %); format: functional; method in brief: as §3
[13] = test system: MCF7; experiment: Cell cycle arrest in human MCF7 cells assessed as accumulation at S phase at 12 ug/ml after 48 hrs by RNase A/propidium iodide staining based FACScalibur flow cytometry (reference value: 38.2 %); format: functional; method in brief: as §3
[14] = test system: MCF7; experiment: Cell cycle arrest in human MCF7 cells assessed as accumulation at G2/M phase at 12 ug/ml after 48 hrs by RNase A/propidium iodide staining based FACScalibur flow cytometry (reference value: 16.69 %); format: functional; method in brief: as §3
[15] = test system: SK-OV-3; experiment: Induction of apoptosis in human SKOV3 cells assessed as viable cells at 2 ug/ml after 48 hrs by AnnexinV-FITC/propidium iodide staining based FACScan flow cytometry analysis relative to control; format: functional; conditions: SK-OV-3, 48 h, read-out: Activity
Method in brief: (§7)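 SKOV3 seeded at 1×10^6 cells/well for 24 h, then given fresh medium containing 2 or 4 µg/mL for 48 h. Cells harvested by trypsinization, PBS-washed, stained with Annexin-V-FITC 15 min at room temperature, then PI 10 min. Flow cytometry with 488 nm excitation; quadrants were necrotic, late apoptotic, viable and early apoptotic.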

[16] = test system: SK-OV-3; experiment: Induction of apoptosis in human SKOV3 cells assessed as early apoptotic cells at 2 ug/ml after 48 hrs by AnnexinV-FITC/propidium iodide staining based FACScan flow cytometry analysis relative to control; format: functional; method in brief: as §7
[17] = test system: SK-OV-3; experiment: Induction of apoptosis in human SKOV3 cells assessed as late apoptotic cells at 2 ug/ml after 48 hrs by AnnexinV-FITC/propidium iodide staining based FACScan flow cytometry analysis relative to control; format: functional; method in brief: as §7
[18] = test system: SK-OV-3; experiment: Induction of apoptosis in human SKOV3 cells assessed as necrotic cells at 2 ug/ml after 48 hrs by AnnexinV-FITC/propidium iodide staining based FACScan flow cytometry analysis relative to control; format: functional; method in brief: as §7
[19] = test system: SK-OV-3; experiment: Induction of apoptosis in human SKOV3 cells assessed as viable cells at 4 ug/ml after 48 hrs by AnnexinV-FITC/propidium iodide staining based FACScan flow cytometry analysis relative to control; format: functional; conditions: SK-OV-3, 48 h, read-out: Activity; method in brief: as §7
[20] = test system: SK-OV-3; experiment: Induction of apoptosis in human SKOV3 cells assessed as early apoptotic cells at 4 ug/ml after 48 hrs by AnnexinV-FITC/propidium iodide staining based FACScan flow cytometry analysis relative to control; format: functional; method in brief: as §7
[21] = test system: SK-OV-3; experiment: Induction of apoptosis in human SKOV3 cells assessed as late apoptotic cells at 4 ug/ml after 48 hrs by AnnexinV-FITC/propidium iodide staining based FACScan flow cytometry analysis relative to control; format: functional; method in brief: as §7
[22] = test system: SK-OV-3; experiment: Induction of apoptosis in human SKOV3 cells assessed as necrotic cells at 4 ug/ml after 48 hrs by AnnexinV-FITC/propidium iodide staining based FACScan flow cytometry analysis relative to control; format: functional; method in brief: as §7
[23] = species on record: Ovis aries; experiment: Inhibition of colchicine binding to sheep brain tubulin assessed as decrease in fluorescence of colchicine-tubulin complex at 1 to 5 uM by fluorescence based assay
Method in brief: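 Purified tubulin (0.25 µM) incubated 1 h at 37 °C with colchicine 0.1, 0.25, 0.5 or 1 µM, then test compound at final 1 or 5 µM. Fluorescence read at ex 360/em 430 nm, corrected for compound background, expressed as F/F0; n=3.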

[24] = test system: B16; experiment: Cytotoxicity against mouse B16 cells assessed as reduction in cell growth; format: functional, cell-based
[25] = test system: HCT-116; experiment: Cytotoxicity against human HCT116 cells assessed as reduction in cell growth; format: functional, cell-based
[26] = test system: MCF7; experiment: Cytotoxicity against human MCF7 cells assessed as reduction in cell growth; format: functional, cell-based
[27] = test system: A549; experiment: Cytotoxicity against human A549 cells assessed as reduction in cell growth; format: functional, cell-based
[28] = test system: PC-3; experiment: Cytotoxicity against human PC3 cells assessed as reduction in cell growth; format: functional, cell-based

Compound | pIC50 [1] | pIC50 [2] | pIC50 [3] | IC50 [2] [µg/mL] | other results
COc1cc(C2(O)CSC(=S)N2Cc2ccc(F)cc2)cc(OC)c1OC (stereo not given) | 4.67 | 4.92 | 4.91 | – | –
COc1cc(-c2csc(=S)n2Cc2ccccc2)cc(OC)c1OC | 4.92 | 4.86 | 4.76 | – | –
COc1cc([C@@H]2c3cc4c(cc3[C@@H](O[C@@H]3O[C@@H]5CO[C@@H](C)O[C@H]5[C@H](O)[C@H]3O)[C@H]3COC(=O)[C@H]23)OCO4)cc(OC)c1O [ETOPOSIDE] | 5.22 | 5.24 | 5.04 | – | Activity [4]: Toxic
COc1cc(C2(O)CSC(=S)N2Cc2ccccc2Cl)cc(OC)c1OC (stereo not given) | 4.84 | 4.91 | 4.92 | – | –
COc1cc(-c2csc(=S)n2Cc2ccc(Cl)cc2)cc(OC)c1OC | 5.17 | 5.23 | 4.74 | – | Activity [5]: 17.28%; IC50 [6]: > 200 µg/mL; hemolysis at 1 h, 10 ug/ml [7]: < 25%; Activity [8]: Non-Toxic; Activity [9]: Toxic; IC50 [10]: 9.97 µg/mL; inhibition [11]: Dose-dependent effect; Activity [12]: 54.57%; Activity [13]: 22.43%; Activity [14]: 5.72%; viability at 2 µg/mL [15]: 64.1%; Activity [16]: 6.2%; Activity [17]: 13.55%; Activity [18]: 16.12%; viability at 4 µg/mL [19]: 64.1%; Activity [20]: 6.2%; Activity [21]: 15.49%; Activity [22]: 19.9%
COc1cc(-c2csc(=S)n2Cc2ccc(O)cc2)cc(OC)c1OC | 4.81 | 4.66 | 4.73 | – | –
COc1cc(-c2csc(=S)n2-c2ccc(Cl)c(Cl)c2)cc(OC)c1OC | 4.92 | 5.02 | 4.75 | – | –
COc1cc(-n2c(-c3ccc(Cl)cc3)csc2=S)cc(OC)c1OC | – | – | – | > 100 | –
COc1cc(-c2csc(=S)n2Cc2ccc(F)cc2)cc(OC)c1OC | 4.80 | 5.00 | 4.73 | – | –
COc1cc(C2(O)CSC(=S)N2Cc2ccc(Cl)cc2)cc(OC)c1OC (stereo not given) | 4.94 | 4.73 | 4.74 | – | –
COc1cc(-c2csc(=S)n2Cc2ccccc2Cl)cc(OC)c1OC | 4.86 | 5.55 | 4.87 | – | Activity [5]: 14.74%; IC50 [6]: > 200 µg/mL; hemolysis at 1 h, 10 ug/ml [7]: < 25%; Activity [9]: Non-Toxic; IC50 [10]: 5.14 µg/mL; inhibition [11]: Dose-dependent effect; inhibition [23]: Active; Activity [12]: 78.02%; Activity [13]: 7.17%; Activity [14]: 0.07%; viability at 2 µg/mL [15]: 68.9%; Activity [16]: 3.06%; Activity [17]: 15.49%; Activity [18]: 12.57%; viability at 4 µg/mL [19]: 58.9%; Activity [20]: 7.6%; Activity [21]: 19.81%; Activity [22]: 13.72%
COc1cc(-c2csc(=S)n2C)cc(OC)c1OC | 4.76 | 4.56 | 4.63 | – | –
COc1cc(-c2csc(=S)n2-c2ccc(Cl)cc2)cc(OC)c1OC | 4.81 | 4.77 | 4.75 | – | –
COc1cc(C2(O)CSC(=S)N2C)cc(OC)c1OC (stereo not given) | 4.99 | 4.58 | 4.87 | – | –
COc1cc(C2(O)CSC(=S)N2Cc2ccccc2)cc(OC)c1OC (stereo not given) | 4.89 | 4.87 | 4.86 | – | –
COc1ccc(-c2coc(=O)n2-c2cc(OC)c(OC)c(OC)c2)cc1N | – | – | – | – | pIC50 [24]: 8.37 to 8.96; pIC50 [25]: 8.37 to 8.96; pIC50 [26]: 8.37 to 8.96; pIC50 [27]: 8.37 to 8.96; pIC50 [28]: 8.37 to 8.96
